Laboratory results published in ChEMBL document CHEMBL1137351, “Discovery of conformationally constrained tetracyclic compounds as potent hepatitis C virus NS5B RNA polymerase inhibitors” (J Med Chem, 2006).

Legend:
[1] = target: RNA-directed RNA polymerase (Hepacivirus hominis, UniProt O39930); assay: Inhibition of HCV NS5B RNA polymerase
Huh-5-2 [2] = assay: Inhibition of replication of HCV 1b BK RNA in Huh5-2 cells in presence of 10% fetal calf serum; type: functional, cell-based, Hepacivirus hominis; conditions: Homo sapiens, genotype 1b BK
Method in brief: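 Huh-5-2 cells carrying the HCV replicon, assayed in medium with 10% FCS. EC50 is the mean of three independent experiments, with standard deviations within 30% of the mean.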

Caco-2 [3] = assay: Cytotoxicity against Caco-2 cells; type: functional; conditions: Homo sapiens
[4] = (§1) Permeability across Caco-2 cells; type: ADME, cell-based; conditions: human, read-out: permeability
Huh-5-2 [5] = assay: Inhibition of replication of HCV 1b BK RNA in Huh5-2 cells in presence of 10% fetal calf serum and 4% human serum albumin; type: functional, cell-based, Hepacivirus hominis; conditions: genotype 1b BK
Method in brief: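 Huh-5-2 replicon cells in medium with 10% FCS plus 4% human serum albumin. EC50 is the average of two experiments.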

Caco-2 [6] = assay: as §1; type: ADME, cell-based; conditions: human

RNA-directed RNA polymerase, sequence (O39930 whole entry): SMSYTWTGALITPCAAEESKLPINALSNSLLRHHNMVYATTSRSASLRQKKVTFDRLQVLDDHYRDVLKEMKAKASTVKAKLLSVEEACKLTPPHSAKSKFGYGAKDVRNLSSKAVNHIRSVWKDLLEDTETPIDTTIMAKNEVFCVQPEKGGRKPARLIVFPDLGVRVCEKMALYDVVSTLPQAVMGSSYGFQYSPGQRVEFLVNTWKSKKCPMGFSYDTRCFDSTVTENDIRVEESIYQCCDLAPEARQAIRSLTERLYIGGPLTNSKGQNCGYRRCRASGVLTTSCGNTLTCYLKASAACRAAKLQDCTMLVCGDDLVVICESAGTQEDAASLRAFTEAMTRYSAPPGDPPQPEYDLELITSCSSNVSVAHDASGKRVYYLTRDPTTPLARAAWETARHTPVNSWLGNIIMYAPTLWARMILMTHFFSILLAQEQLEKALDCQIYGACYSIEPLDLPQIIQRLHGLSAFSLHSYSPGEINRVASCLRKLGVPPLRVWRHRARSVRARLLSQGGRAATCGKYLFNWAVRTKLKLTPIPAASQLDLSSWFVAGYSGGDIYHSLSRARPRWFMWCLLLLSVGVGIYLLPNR

SMILES	IC50 [1]	EC50 (Huh-5-2 [2])	Papp [4]	EC50 (Huh-5-2 [5])	Activity (Caco-2 [6])	CC50 (Caco-2 [3])
Cl.O=C(O)c1ccc2c(C3CCCCC3)c3n(c2c1)CCNc1ccccc1-3	21 nM	570 nM	55.9 ×10⁻⁶ cm/s	> 10000 nM	–	> 20000 nM
Cl.Cl.O=C(O)c1ccc2c(C3CCCCC3)c3n(c2c1)CCN(CCN1CCCCC1)c1ccccc1-3	9 nM	35 nM	18.6 ×10⁻⁶ cm/s	84 nM	–	> 20000 nM
CN(C)CCN1CCn2c(c(C3CCCCC3)c3ccc(C(=O)O)cc32)-c2ccccc21.Cl.Cl	18 nM	53 nM	19.2 ×10⁻⁶ cm/s	200 nM	–	> 20000 nM
CN1CCn2c(c(C3CCCCC3)c3ccc(C(=O)O)cc32)-c2ccccc21	19 nM	590 nM	–	6500 nM	Active	> 20000 nM
CC(C)N1CCn2c(c(C3CCCCC3)c3ccc(C(=O)O)cc32)-c2ccccc21	36 nM	1500 nM	–	–	Active	> 20000 nM
O=C(O)c1ccc2c(C3CCCCC3)c3n(c2c1)CCN(CCc1ccccc1)c1ccccc1-3	26 nM	310 nM	–	–	Active	> 20000 nM
Cn1c(-c2ccc(OCc3ccccc3)cc2)c(C2CCCCC2)c2ccc(C(=O)O)cc21	120 nM	–	–	–	–	–
CC(=O)N1CCn2c(c(C3CCCCC3)c3ccc(C(=O)O)cc32)-c2ccccc21	120 nM	1100 nM	–	–	Active	> 20000 nM
CN(C)C(=O)CN1CCn2c(c(C3CCCCC3)c3ccc(C(=O)O)cc32)-c2ccccc21	24 nM	210 nM	51.9 ×10⁻⁶ cm/s	4300 nM	–	> 20000 nM
O=C(O)c1ccc2c(C3CCCCC3)c3n(c2c1)CCOc1cc(OCc2ccccc2)ccc1-3	17 nM	–	–	–	–	–
O=C(O)c1ccc2c(C3CCCCC3)c3n(c2c1)COc1ccccc1-3	140 nM	4200 nM	–	–	–	–
O=C(O)c1ccc2c(C3CCCCC3)c3n(c2c1)CCN(Cc1ccccc1)c1ccccc1-3	41 nM	550 nM	–	–	Active	> 20000 nM

The next lines start with results.

IC50 [1]	EC50 (Huh-5-2 [2])	Papp [4]	EC50 (Huh-5-2 [5])	Activity (Caco-2 [6])	SMILES	CC50 (Caco-2 [3])
38 nM	1400 nM	–	–	–	O=C(O)c1ccc2c(C3CCCCC3)c3n(c2c1)CCSc1ccccc1-3	–
77 nM	3000 nM	–	–	–	O=C(O)c1ccc2c(C3CCCCC3)c3n(c2c1)CCCc1ccccc1-3	–
210 nM	> 10000 nM	–	–	–	O=C(O)c1ccc2c(C3CCCCC3)c3n(c2c1)Cc1ccccc1-3	–
140 nM	6000 nM	–	–	–	O=C(O)c1ccc2c(C3CCCCC3)c3n(c2c1)CCc1ccccc1-3	–
26 nM	860 nM	–	–	–	O=C(O)c1ccc2c(C3CCCCC3)c3n(c2c1)CCOc1ccccc1-3	–
